Bioassay records: PubChem, Sanford-Burnham Center for Chemical Genomics
hIAP act: increases human intestinal alkaline phosphatase activity; purified human IAP, CDP-Star luminescence, 30 min; stronger effect = higher value; 1 = vehicle-only enzyme, 0 = enzyme-free background; activation factor at 10 µM; 0.16% of 330,000 active;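 active = activation factor of the enzyme at least 2-fold when tested at 20 µM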
Target sequence (P09923 whole entry, looked up): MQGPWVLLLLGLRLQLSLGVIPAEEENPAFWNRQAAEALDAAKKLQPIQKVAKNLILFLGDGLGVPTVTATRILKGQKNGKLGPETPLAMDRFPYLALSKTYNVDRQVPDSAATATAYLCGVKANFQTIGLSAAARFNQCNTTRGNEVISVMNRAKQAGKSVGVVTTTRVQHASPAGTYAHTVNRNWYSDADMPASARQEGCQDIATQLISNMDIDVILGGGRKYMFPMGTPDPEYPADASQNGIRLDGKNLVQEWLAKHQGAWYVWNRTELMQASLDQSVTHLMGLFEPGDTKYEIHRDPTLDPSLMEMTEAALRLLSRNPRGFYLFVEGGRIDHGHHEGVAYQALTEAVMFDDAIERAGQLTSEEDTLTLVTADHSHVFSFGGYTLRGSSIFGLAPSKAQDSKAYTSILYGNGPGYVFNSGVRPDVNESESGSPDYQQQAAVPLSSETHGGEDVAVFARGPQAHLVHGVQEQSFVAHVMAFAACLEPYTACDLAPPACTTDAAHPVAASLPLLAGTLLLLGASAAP
mIAP inh: blocks mouse intestinal alkaline phosphatase; inhibition, % at 10 µM; AID 2806; 0.2% of 330,000 active; purified mouse IAP, CDP-Star luminescence, 30 min;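 active = inhibition of at least 40% at 10 µM in the primary screen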;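 note: plate controls were DMSO with enzyme for no effect and no enzyme wells for full effect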
hIAP inh: human IAP inhibition. P09923. purified IAP, CDP-Star luminescence, 30 min. inhibition, % at 10 µM. 0.12% of 330,000 active. AID 2544;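 active = inhibition reaching a set limit with compound at 10 µM in the primary screen, cut at about 35% in these data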;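 note: plate controls were DMSO wells with enzyme for no effect and no-enzyme buffer wells for full effect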
bIAP inhibitor: intestinal alkaline phosphatase (bovine) inhibition. purified bovine IAP, CDP-star luminescence, 30 min. inhibition, % at 20 µM. 190,000 tested, under 10 active. AID 1019;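 active = over 50% inhibition of intestinal alkaline phosphatase at 20 µM in the single-dose screen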
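System: Purified bovine intestinal alkaline phosphatase (IAP) enzyme | Input: IAP diluted 1/65,000,000 in the well | Also added: CDP-star chemiluminescent phosphatase substrate, 30 µM final | Dosing: 20 µM single dose | Times: Enzyme reaction for 30 min at room temperature | Detection: Luminescence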
bIAP act: intestinal alkaline phosphatase (bovine) activation. purified bovine IAP, CDP-star luminescence, 30 min; stronger effect = higher value; fold of DMSO-control signal, blank-subtracted. activation factor at 20 µM. 0.17% of 200,000 active. AID 1016;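 active = activation factor of 2 or more at 20 µM, a signal rise over negative controls twice the positive control's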
mIAP act: increases mouse intestinal alkaline phosphatase activity; muIAP, CDP-Star luminescence, 30 min; stronger effect = higher value; 1 = vehicle-only enzyme signal, 0 = enzyme-free wells; activation factor at 10 µM; 0.24% of 330,000 active; AID 2805;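 active = activation factor of at least 2 at 20 µM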
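Assay system: mouse IAP enzyme / Compound: DMSO-dissolved test compounds / Timing: 30 min, room temperature / Measured by: luminescence from enzymatic CDP-Star hydrolysis / Control set: DMSO-only wells, enzyme-free buffer wells as negative control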
* = called active by the depositor; i = inactive; · = no result given. Sampled rows, rich in hits. Any-hit rate of the full collection: about 0.79%.

SMILES | hIAP act | mIAP inh | hIAP inh | bIAP inhibitor | bIAP act | mIAP act
CC(=O)N1CCOc2ccc(S(=O)(=O)N3CCC(C(=O)Nc4ccc(C)cc4)CC3)cc21 | 1.4 | -17 | -36 | · | · | 1.2
CCC(C)(C)NC(=O)CN(C(=O)CCC(=O)Nc1nccs1)c1cccc(C)c1C | 1.2 | -2 | -24 | · | · | 1
COCCNC(=O)c1ccc(CS(=O)(=O)c2ccc(Cl)cc2)o1 | 1.2 | -5 | -16 | 0 | 1 | 1
C[C@@H]1CN([C@H](C)CO)C(=O)c2cc(NC(=O)Nc3ccc(F)cc3)ccc2O[C@H]1CN(C)C(=O)Nc1ccc(C(F)(F)F)cc1 | 1.1 | -103 | -7 | · | · | 2*
Cc1ccc(O)c(-c2cc(C(=O)NCc3ccncc3)[nH]n2)c1 | 1 | 2 | 0 | -106 | 2.1* | 0.98
CCn1c(SCc2nc3ccccc3[nH]2)nnc1-c1ccccc1OC | 0.87 | 2 | 13 | -133 | 2.3* | 0.98
O=C(NC(Nc1ccc(F)cc1)(C(F)(F)F)C(F)(F)F)c1cccnc1 | 1 | -5 | -5 | -96 | 2* | 1
Cc1cc(C(=O)Nc2c(C)nn(Cc3ccc(F)cc3)c2C)on1 | 1.1 | 1 | -8 | -4 | 1 | 0.99
O=C(O)c1cc(O)c2c(c1)C(=O)c1cc(O)cc(O)c1C2=O | 0.83 | 40* | 17 | 13 | 0.9 | 0.6
Cc1cc(N2CCCCC2)nc(-c2ccc(Br)cc2)n1 | 1 | 14 | -1 | 11 | 0.9 | 0.86
C[C@H](CO)N1C[C@H](C)[C@@H](CN(C)S(C)(=O)=O)Oc2ccc(NC(=O)Nc3ccc(C(F)(F)F)cc3)cc2C1=O | 1 | -126 | -4 | · | · | 2.3*
CCCCN1/C(=C/c2ccc3ccccc3[n+]2CC)Sc2ccccc21 | 0.82 | 8 | 18 | 40 | 0.6 | 0.92
COCCCNC(=S)Nc1ccccc1C | 0.86 | 8 | 14 | 13 | 0.9 | 0.92
C[C@H](CO)N1C[C@H](C)[C@@H](CN(C)C(=O)Nc2ccc(C(F)(F)F)cc2)Oc2ccc(NC(=O)Nc3ccc4c(c3)OCO4)cc2C1=O | 0.93 | -138 | 7 | · | · | 2.4*
COc1ccc(C2CC(c3ccccc3)=NN2c2ccc(C(N)=O)cc2)cc1 (stereo not drawn) | 1.1 | -183 | -6 | · | · | 2.8*
CCCCOC(=O)c1ccc(NC(=O)Nc2ccc(OC)c(OC)c2)cc1 | 1.3 | -115 | -28 | 19 | 0.8 | 2.2*
Oc1ccc(-c2csc(-c3ccccc3)n2)cc1O | 0.9 | 16 | 10 | 8 | 0.9 | 0.84
CCOc1ccc2nc(NCCCNC(=O)c3cc(OC)c(OC)c(OC)c3)c(C#N)cc2c1 | 1.7 | -101 | -72 | · | · | 2*
CC12CN(C(=O)c3ccccc3Br)CC(C)(CN(C(=O)c3ccccc3Br)C1)C2=O | 1 | 4 | -2 | · | · | 0.96
COc1ccc(C(=O)NNC2=Nc3cccc4cccc2c34)cc1 | 1.3 | 25 | -34 | -19 | 1.2 | 0.75
NC(=O)C1CCN(CC(=O)N2c3ccccc3CCc3ccccc32)CC1 | 1.1 | 0 | -8 | 1 | 1 | 1
Cc1ccc(S(=O)(=O)N2CCN(CC(=O)Nc3ccc4c(c3)CCC4)CC2)cc1C | 1.1 | -19 | -9 | -2 | 1 | 1.2
Cc1ccc(S(=O)(=O)Oc2ccc(/C=C(/NC(=O)c3ccccc3)C(=O)NCCC(=O)O)cc2)cc1 | 1 | -5 | -4 | 8 | 0.9 | 1
CC(=O)N(C)c1ccc(NC(=O)C(Sc2ccccc2)c2ccccc2)cc1 (stereo not drawn) | 1.2 | -45 | -20 | -119 | 2.2* | 1.5
COc1cc(NC(=O)COc2ccc(-n3ccnc3)cc2)cc(OC)c1 | 1.3 | -10 | -28 | -25 | 1.2 | 1.1
SMILES | hIAP act | mIAP inh | hIAP inh | bIAP inhibitor | bIAP act | mIAP act
CC(Cc1cccs1)NC(=S)Nc1ccc(Cl)c(Cl)c1 (stereo not drawn) | 1 | -104 | 0 | -18 | 1.2 | 2*
COc1ccc(CCNC(=O)c2cc(-c3ccc(C)c(C)c3O)n[nH]2)cc1OC | 1.9 | -8 | -91 | -37 | 1.4 | 1.1
O=C(Nc1ccc2c(c1)OCO2)N1CCN(C(=O)C2CCCO2)CC1 (stereo not drawn) | 0.94 | 5 | 6 | 9 | 0.9 | 0.95
CCOc1cc(/C=C2\SC(=N)N(c3nccs3)C2=O)ccc1OCCN1CCOCC1 | 1.3 | 28 | -29 | 8 | 0.9 | 0.72
CN(CC(=O)NCc1cccnc1)S(=O)(=O)c1ccc2c(c1)c(=O)n(C)c(=O)n2C | 1.2 | 1 | -17 | 4 | 1 | 0.99
CC(C)(C)c1ccc(OCCNC(=S)Nc2ccccc2)cc1 | 0.98 | -136 | 2 | 8 | 0.9 | 2.4*
COc1cc([C@H]2c3[nH]c4ccccc4c3C[C@H]3C(=O)N4[C@@H](c5cc(OC)c(OC)c(OC)c5)c5[nH]c6ccccc6c5C[C@H]4C(=O)N23)cc(OC)c1OC | 1.1 | -276 | -9 | 36 | 0.6 | 3.8*
